Results on 15 compounds are retold here after ChEMBL document CHEMBL1811832, “Transformation of isosteviol lactam by fungi and the suppressive effects of its transformed products on LPS-induced iNOS expression in macrophages” (2011).

This test deals with RAW264.7. As to the kind of experiment: Antiinflammatory activity against mouse RAW264.7 cells assessed as inhibition of LPS-induced iNOS mRNA expression at 10 uM after 24 hrs by RT-PCR relative to control. The test is classed as functional. The procedure, abridged: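 Murine RAW 264.7 macrophages stimulated with LPS 100 ng/mL for 4 h, then treated with compound at 10 μM for 24 h with LPS still present; dexamethasone as reference. Total RNA extracted with TRIzol, oligo(dT)-primed cDNA, real-time PCR (50 cycles, dissociation-curve check). iNOS mRNA expressed as fold relative to LPS-only cells; mean ± SEM, n = 3, paired two-tailed t-test.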

Consider `CC1=C[C@@]2(CC#N)CC[C@H]3[C@](C)([C@@H]2CC1)[C@@H](O)CC[C@@]3(C)C(=O)O`, for which the “fold change (FC)” value was found to be 0.43.
Regarding `C=C1C[C@@]2(CC#N)CC[C@H]3[C@@](C)(CCC[C@@]3(C)C(=O)O)[C@@H]2C[C@H]1Cl`, the “fold change (FC)” value was 0.3.
With `C[C@@]12CC[C@H]3[C@]4(C)CCC[C@@](C)(C(=O)O)[C@H]4C[C@H](O)[C@]3(CC(=O)N1)C2` the figure was 0.61; with `C[C@@H]1C[C@H]2[C@@H]3CCC4=CC(=O)C=C[C@]4(C)[C@@]3(F)[C@@H](O)C[C@]2(C)[C@@]1(O)C(=O)CO` [DEXAMETHASONE], 0.16; with `C[C@@]12CCC[C@@](C)(C(=O)O)[C@H]1CC[C@]13CC(=O)N[C@](C)(C1)[C@@H](O)C[C@H]32`, 0.13.
With `C[C@@]12CC[C@@H]3[C@@](CC[C@H]4[C@@]3(C)CCC[C@@]4(C)C(=O)O)(C/C1=N\O)C2` [ISOSTEVIOL OXIME], the “fold change (FC)” value turned out to be 0.15.
With `C[C@]12CC[C@H]3[C@]4(C)CCC[C@@](C)(C(=O)O)[C@H]4CC[C@@]3(C1)[C@H](Cl)C(=O)N2` the figure was 0.85.
With `CCO[C@@H]1C[C@@H]2[C@@](CC#N)(C=C1C)CC[C@H]1[C@@]2(C)CCC[C@@]1(C)C(=O)O` the figure was 0.21; with `CC1=C[C@@]2(CC#N)[C@@H](O)C[C@H]3[C@@](C)(CCC[C@@]3(C)C(=O)O)[C@@H]2CC1`, 0.12.
`C[C@@]12CC[C@@H]3[C@@](CC[C@H]4[C@@]3(C)CCC[C@@]4(C)C(=O)O)(CC1=O)C2` [ISOSTEVIOL]: the “fold change (FC)” value was 0.29.
With `CC1=CC[C@@H]2[C@](CC#N)(CC[C@H]3[C@@]2(C)CCC[C@@]3(C)C(=O)O)C1` the figure was 0.63; with `CO[C@H]1C[C@@H]2[C@@](CC#N)(C=C1C)CC[C@H]1[C@@]2(C)CCC[C@@]1(C)C(=O)O`, 0.2.
With `CC1=CC[C@@H]2[C@](CC#N)(CC[C@H]3[C@@]2(C)CCC[C@@]3(C)C(=O)OCCO)C1` the figure was 0.5.
The result for `CC1=C[C@@]2(CC#N)CC[C@H]3[C@@](C)(CCC[C@@]3(C)C(=O)O)[C@@H]2CC1` reads 0.48; that for `C[C@@]12CC[C@@H]3[C@@](CC[C@H]4[C@@]3(C)CCC[C@@]4(C)C(=O)O)(CC(=O)N1)C2` [ISOSTEVIOL LACTAM], 0.15.
